Published values gathered from unrelated publications.
Target: Ephrin type-B receptor 3 (EPHB3, Homo sapiens, UniProt P54753)
Sequence (P54753 34-998, as in one of the studies): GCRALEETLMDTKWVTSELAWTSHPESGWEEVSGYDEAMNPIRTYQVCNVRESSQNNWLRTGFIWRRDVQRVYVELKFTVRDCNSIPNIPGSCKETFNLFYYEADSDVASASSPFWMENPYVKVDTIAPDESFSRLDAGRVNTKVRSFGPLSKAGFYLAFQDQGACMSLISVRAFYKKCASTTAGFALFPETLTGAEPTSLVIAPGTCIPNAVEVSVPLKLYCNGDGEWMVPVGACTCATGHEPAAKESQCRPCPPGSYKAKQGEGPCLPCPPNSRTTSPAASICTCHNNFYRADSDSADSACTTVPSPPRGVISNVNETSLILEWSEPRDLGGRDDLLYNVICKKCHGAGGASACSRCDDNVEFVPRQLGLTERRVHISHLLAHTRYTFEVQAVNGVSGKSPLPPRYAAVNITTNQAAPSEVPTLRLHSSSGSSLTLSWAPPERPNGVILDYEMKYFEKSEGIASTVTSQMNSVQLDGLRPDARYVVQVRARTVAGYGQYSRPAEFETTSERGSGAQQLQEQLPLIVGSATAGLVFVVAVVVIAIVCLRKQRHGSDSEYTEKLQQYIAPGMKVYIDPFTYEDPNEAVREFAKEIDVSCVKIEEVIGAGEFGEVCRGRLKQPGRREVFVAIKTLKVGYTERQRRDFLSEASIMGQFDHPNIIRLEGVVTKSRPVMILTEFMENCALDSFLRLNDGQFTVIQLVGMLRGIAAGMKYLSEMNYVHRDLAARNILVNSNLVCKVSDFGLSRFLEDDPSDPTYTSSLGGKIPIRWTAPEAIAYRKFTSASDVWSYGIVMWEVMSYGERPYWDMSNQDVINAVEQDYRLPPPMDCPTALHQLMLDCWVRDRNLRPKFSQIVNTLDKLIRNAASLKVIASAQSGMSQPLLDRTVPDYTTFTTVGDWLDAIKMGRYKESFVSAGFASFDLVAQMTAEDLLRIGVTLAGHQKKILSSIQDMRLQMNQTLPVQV

| SMILES | read-out | action | method | concentration | endpoint | result |
| --- | --- | --- | --- | --- | --- | --- |
| Cn1cc(-c2cc(F)cc(N3CCn4c(cc5c4CCCC5)C3=O)c2CO)cc(Nc2ccc(N3CCN(C4COC4)CC3)cn2)c1=O | enzyme activity | inhibitor | – | 0.1 µM | inhibition | 7% |
| O=c1[nH]c2ccccc2n1C1CCN(Cc2ccc(-c3[nH]c4cc5ncnc5cc4nc3-c3ccccc3)cc2)CC1 | cell-free assay | – | – | 0.5 µM | remaining signal | 104% |
| N#CC1(c2ccccn2)CCN(Cc2cc(C(=O)O)c(=O)n3ccccc23)CC1 | cell-free assay | – | competition with immobilised ligand | 1 µM | remaining binding | 92% |
| Cn1cc(-c2cccc(N3CCc4c(sc5c4CC(C)(C)C5)C3=O)c2CO)cc(Nc2ccncn2)c1=O | enzyme activity | inhibitor | – | 1 µM | inhibition | 1% |
| COc1cc(Nc2ncc(F)c(Nc3ccc4c(n3)NC(=O)C(C)(C)O4)n2)cc(OC)c1OC | binding | – | – | 10 µM | inhibition | 0% |
| Cc1nn(C)cc1-c1nc2c(N3CCN(Cc4ccc(Cl)cc4)CC3)c(Cl)cnc2[nH]1 | binding | – | competition with immobilised ligand | 1 µM | remaining binding | 77% |
| CC(C)(C)c1cc(C=C(C#N)C#N)cc(Br)c1O | enzyme activity | inhibitor | – | 0.5 µM | remaining activity | 107% |
| Cn1cncc1[C@](O)(COc1ccc(C#N)cc1-c1ccc(OC(F)(F)F)cc1)c1ccc(C#N)cc1 | cell-free assay | – | competition with immobilised ligand | 1 µM | remaining binding | 100% |
| COc1ncccc1-c1cnn2ccc(N3CCN(C(=O)OC(C)C)CC3)nc12 | binding | – | competition with immobilised ligand | 1 µM | remaining binding | 100% |
